ChEMBL document CHEMBL4145574, “Inhibition of Breast Cancer Cell Migration by Cyclotides Isolated from Pombalia calceolaria” (J Nat Prod, 2018)
Where a SMILES comes first, the peptide text is derived from it. Bridges are numbered along the chain shown (N, C = ends).

Tests used:
MDA-MB-231 [1] = test: Cytotoxicity against human MDA-MB-231 cells assessed as membrane disintegration at 2 to 5 uM; assay type: cell-based; conditions: mda-mb-231, 5 µM
Procedure, shortened: (§1)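 Toxicity was judged visually during the wound-healing assay. MDA-MB-231 monolayers were scratched, then incubated 22 h at 37 °C in medium with 10% FBS and compound at 10, 5, 2 or 1 μM. Cells were scored for detachment and for morphological change (volume reduction, membrane disintegration).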

MDA-MB-231 [2] = test: Cytotoxicity against human MDA-MB-231 cells assessed as reduction in cell volume at 10 uM; assay type: cell-based; conditions: mda-mb-231, 10 µM; procedure, shortened: as §1
MDA-MB-231 [3] = test: Cytotoxicity against human MDA-MB-231 cells assessed as cell detachment at 2 to 5 uM; assay type: cell-based; conditions: mda-mb-231, 5 µM; procedure, shortened: as §1
MDA-MB-231 [4] = test: Cytotoxicity against human MDA-MB-231 cells assessed as cell death after 24 hrs by MTS assay; assay type: functional, cell-based; conditions: MDA-MB-231, 24 h
Procedure, shortened: (§2)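 MDA-MB-231 cells in DMEM with 10% FBS at 37 °C, 5% CO2, seeded at 4 × 10^3 cells/well. After 24 h, seven concentrations (20−0.03 μM) were added in triplicate, with doxorubicin as control. After 24 h exposure, MTS was added for 4 h at 37 °C and absorbance read at 490 nm. Viability is relative to control wells; IC50 is from nonlinear regression. At least two independent experiments.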

MDA-MB-231 [5] = test: Cytotoxicity against human MDA-MB-231 cells assessed as cell detachment at 10 uM; assay type: cell-based; conditions: mda-mb-231, 10 µM; procedure, shortened: as §1
MDA-MB-231 [6] = test: Cytotoxicity against human MDA-MB-231 cells assessed as membrane disintegration at 10 uM; assay type: cell-based; conditions: mda-mb-231, 10 µM; procedure, shortened: as §1
MDA-MB-231 [7] = test: Cytotoxicity against human MDA-MB-231 cells assessed as reduction in cell volume at 2 to 5 uM; assay type: cell-based; conditions: mda-mb-231, 5 µM; procedure, shortened: as §1
MDA-MB-231 [8] = test: Inhibition of cell migration in human MDA-MB-231 cells at 1 uM incubated for 22 hrs by scratch wound healing assay relative to control; conditions: MDA-MB-231, 22 h
MDA-MB-231 [9] = test: Cytotoxicity against human MDA-MB-231 cells assessed as cell death at 20 uM after 24 hrs by MTS assay relative to control; assay type: functional; procedure, shortened: as §2
MDA-MB-231 [10] = test: Inhibition of cell migration in human MDA-MB-231 cells at 5 uM incubated for […] by scratch wound healing assay relative to control; assay type: functional
Procedure, shortened: (§3)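 MDA-MB-231 cells were seeded at 1 × 10^5 cells/well and grown to a confluent monolayer, then scratched with a pipet tip. Debris was rinsed with FBS-free medium. Cells were incubated 22 h at 37 °C in 10% FBS medium with compound (10, 5, 2, 1 μM), with colchicine as positive control. Wound areas were imaged at 0 and 22 h and measured. Two independent experiments in triplicate, reported as mean ± SD.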

MDA-MB-231 [11] = test: Inhibition of cell migration in human MDA-MB-231 cells at 2 uM incubated for […] by scratch wound healing assay relative to control; assay type: functional; procedure, shortened: as §3
MDA-MB-231 [12] = test: Inhibition of cell migration in human MDA-MB-231 cells at 10 uM […] by scratch wound healing assay relative to control; assay type: functional; conditions: MDA-MB-231, 22 h, in the assay text read “22 hrs” for “24 hrs”
Procedure, shortened: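 MDA-MB-231 cells in DMEM + 10% FBS, 37 °C, 5% CO2; 1 × 10^5 cells/well grown to confluence, monolayer scratched with pipet tip, debris rinsed with FBS-free medium. Incubated 22 h at 37 °C in 10% FBS medium with compound (10, 5, 2, 1 μM). Wound areas imaged at 0 and 22 h and measured; cell toxicity judged visually. Colchicine positive control. Two independent experiments in triplicate, mean ± SD.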

Row | Structure (SMILES) | Activity (MDA-MB-231 [2]) | IC50 (MDA-MB-231 [4]) [nM] | Activity (MDA-MB-231 [5]) | Activity (MDA-MB-231 [6]) | inhibition at 1 µM (MDA-MB-231 [8]) [%] | Activity (MDA-MB-231 [9]) [%] | further results
1 | CC[C@H](C)[C@@H]1NC(=O)[C@H](C)NC(=O)[C@H]([C@@H](C)O)NC(=O)[C@H](C(C)C)NC(=O)[C@@H]2CSSC[C@@H]3NC(=O)[C@H](C(C)C)NC(=O)[C@H](CCCNC(=N)N)NC(=O)[C@H](CC(=O)O)NC(=O)[C@H](CCCN)NC(=O)[C@@H]4CSSC[C@H](NC(=O)[C@H](CO)NC(=O)[C@H](CCC(=O)O)NC(=O)[C@H](C)NC(=O)[C@H](CSSC[C@H](NC(=O)CNC(=O)[C@H](CC(C)C)NC1=O)C(=O)N[C@@H](CO)C(=O)N4)NC(=O)[C@@H]1CCCN1C(=O)[C@H]([C@@H](C)CC)NC(=O)CNC(=O)[C@H](CC(N)=O)NC(=O)[C@H](Cc1ccc(O)cc1)NC3=O)C(=O)N[C@@H](C(C)C)C(=O)N[C@@H](Cc1ccccc1)C(=O)N[C@@H]([C@@H](C)CC)C(=O)N1CCC[C@H]1C(=O)N2 [listing 1 of 2 here] | Toxic | 2700 | Toxic | Toxic |  |  | Activity (MDA-MB-231 [1]): Toxic; Activity (MDA-MB-231 [3]): Toxic; Activity (MDA-MB-231 [7]): Toxic
2 | CC[C@H](C)[C@@H]1NC(=O)[C@H](C)NC(=O)[C@H]([C@@H](C)O)NC(=O)[C@H](C(C)C)NC(=O)[C@@H]2CSSC[C@@H]3NC(=O)[C@H](C(C)C)NC(=O)[C@H](CCCNC(=N)N)NC(=O)[C@H](CC(=O)O)NC(=O)[C@H](CCCN)NC(=O)[C@@H]4CSSC[C@H](NC(=O)[C@H](CO)NC(=O)[C@H](CCC(=O)O)NC(=O)[C@H](C)NC(=O)[C@H](CSSC[C@H](NC(=O)CNC(=O)[C@H](CC(C)C)NC1=O)C(=O)N[C@@H](CO)C(=O)N4)NC(=O)[C@@H]1CCCN1C(=O)[C@H]([C@@H](C)CC)NC(=O)CNC(=O)[C@H](CC(N)=O)NC(=O)[C@H](Cc1ccc(O)cc1)NC3=O)C(=O)N[C@@H](C(C)C)C(=O)N[C@@H](Cc1ccccc1)C(=O)N[C@@H]([C@@H](C)CC)C(=O)N1CCC[C@H]1C(=O)N2 [listing 2 of 2 here] |  |  |  |  | 0 | >80 | 
3 | CC[C@H](C)[C@@H]1NC(=O)[C@H](C)NC(=O)[C@H](CO)NC(=O)[C@H](CO)NC(=O)[C@H]([C@@H](C)CC)NC(=O)[C@@H]2CSSC[C@@H]3NC(=O)[C@H](C(C)C)NC(=O)[C@H](CCCN)NC(=O)[C@H](CC(N)=O)NC(=O)[C@H](CCCN)NC(=O)[C@@H]4CSSC[C@H](NC(=O)[C@H](CO)NC(=O)[C@H](CCC(=O)O)NC(=O)CNC(=O)[C@H](CSSC[C@H](NC(=O)CNC1=O)C(=O)N[C@@H](CO)C(=O)N4)NC(=O)[C@@H]1CCCN1C(=O)[C@H]([C@@H](C)CC)NC(=O)CNC[C@@H](C(N)=O)NC(=O)[C@H](CCCN)NC(=O)[C@H](Cc1ccc(O)cc1)NC3=O)C(=O)N[C@@H](C(C)C)C(=O)N[C@@H](Cc1c[nH]c3ccccc13)C(=O)N[C@@H]([C@@H](C)CC)C(=O)N1CCC[C@H]1C(=O)N2 [listing 1 of 2 here] | Toxic | 9800 | Toxic | Toxic |  |  | 
4 | CC[C@H](C)[C@@H]1NC(=O)[C@H](C)NC(=O)[C@H](CO)NC(=O)[C@H](CO)NC(=O)[C@H]([C@@H](C)CC)NC(=O)[C@@H]2CSSC[C@@H]3NC(=O)[C@H](C(C)C)NC(=O)[C@H](CCCN)NC(=O)[C@H](CC(N)=O)NC(=O)[C@H](CCCN)NC(=O)[C@@H]4CSSC[C@H](NC(=O)[C@H](CO)NC(=O)[C@H](CCC(=O)O)NC(=O)CNC(=O)[C@H](CSSC[C@H](NC(=O)CNC1=O)C(=O)N[C@@H](CO)C(=O)N4)NC(=O)[C@@H]1CCCN1C(=O)[C@H]([C@@H](C)CC)NC(=O)CNC[C@@H](C(N)=O)NC(=O)[C@H](CCCN)NC(=O)[C@H](Cc1ccc(O)cc1)NC3=O)C(=O)N[C@@H](C(C)C)C(=O)N[C@@H](Cc1c[nH]c3ccccc13)C(=O)N[C@@H]([C@@H](C)CC)C(=O)N1CCC[C@H]1C(=O)N2 [listing 2 of 2 here] |  |  |  |  | 15 | >80 | inhibition at 5 µM (MDA-MB-231 [10]): 60%; inhibition at 2 µM (MDA-MB-231 [11]): 50%
5 | CC[C@H](C)[C@@H]1NC(=O)[C@H](C)NC(=O)[C@H]([C@@H](C)O)NC(=O)[C@H]([C@@H](C)CC)NC(=O)[C@H]([C@@H](C)O)NC(=O)[C@@H]2CSSC[C@@H]3NC(=O)[C@H](C(C)C)NC(=O)[C@H](CCCNC(=N)N)NC(=O)[C@H](CC(=O)O)NC(=O)[C@H](CCCNC(=N)N)NC(=O)[C@@H]4CSSC[C@H](NC(=O)[C@H](CO)NC(=O)[C@H](CCC(=O)O)NC(=O)[C@H](C)NC(=O)[C@H](CSSC[C@H](NC(=O)CNC(=O)[C@H](CC(C)C)NC1=O)C(=O)N[C@@H](CO)C(=O)N4)NC(=O)[C@@H]1CCCN1C(=O)[C@H](CC(C)C)NC(=O)CNC(=O)[C@H](CC(=O)O)NC(=O)[C@H](Cc1ccc(O)cc1)NC3=O)C(=O)N[C@@H](C(C)C)C(=O)N[C@@H](Cc1ccccc1)C(=O)N[C@@H]([C@@H](C)CC)C(=O)N1CCC[C@H]1C(=O)N2 (cyclo(AESCVFIPCTITAILGCSCRDRVCYDGLPC); disulfide 4-19, 9-24, 17-30) [listing 1 of 2 here] | Toxic | 1800 | Toxic | Toxic |  |  | Activity (MDA-MB-231 [1]): Toxic; Activity (MDA-MB-231 [3]): Toxic; Activity (MDA-MB-231 [7]): Toxic
6 | CC[C@H](C)[C@@H]1NC(=O)[C@H](C)NC(=O)[C@H]([C@@H](C)O)NC(=O)[C@H]([C@@H](C)CC)NC(=O)[C@H]([C@@H](C)O)NC(=O)[C@@H]2CSSC[C@@H]3NC(=O)[C@H](C(C)C)NC(=O)[C@H](CCCNC(=N)N)NC(=O)[C@H](CC(=O)O)NC(=O)[C@H](CCCNC(=N)N)NC(=O)[C@@H]4CSSC[C@H](NC(=O)[C@H](CO)NC(=O)[C@H](CCC(=O)O)NC(=O)[C@H](C)NC(=O)[C@H](CSSC[C@H](NC(=O)CNC(=O)[C@H](CC(C)C)NC1=O)C(=O)N[C@@H](CO)C(=O)N4)NC(=O)[C@@H]1CCCN1C(=O)[C@H](CC(C)C)NC(=O)CNC(=O)[C@H](CC(=O)O)NC(=O)[C@H](Cc1ccc(O)cc1)NC3=O)C(=O)N[C@@H](C(C)C)C(=O)N[C@@H](Cc1ccccc1)C(=O)N[C@@H]([C@@H](C)CC)C(=O)N1CCC[C@H]1C(=O)N2 (cyclo(AESCVFIPCTITAILGCSCRDRVCYDGLPC); disulfide 4-19, 9-24, 17-30) [listing 2 of 2 here] |  |  |  |  | 0 | >80 | 
7 | COc1cc2c(c(OC)c1OC)-c1ccc(OC)c(=O)cc1[C@@H](NC(C)=O)CC2 [COLCHICINE] |  |  |  |  | 75 |  | inhibition at 10 µM (MDA-MB-231 [12]): 85%
8 | COc1cccc2c1C(=O)c1c(O)c3c(c(O)c1C2=O)C[C@@](O)(C(=O)CO)C[C@@H]3O[C@H]1C[C@H](N)[C@H](O)[C@H](C)O1 [DOXORUBICIN] |  | 900 |  |  |  |  | 
